Measurements as given in ChEMBL document CHEMBL4382261, “Onydecalins, Fungal Polyketides with Anti- Histoplasma and Anti-TRP Activity” (J Nat Prod, 2018).
≈ marks a conversion by molar mass, not a printed value. Calls of active or inactive are those of the source. The rule behind the calls is not given here.

What was measured:
[1] = biological target: Transient receptor potential cation channel subfamily M member 8 (Homo sapiens, UniProt Q7Z2W7); test: Antagonist activity at human TRPM8 channel expressed in HEK293 cells assessed as inhibition of icilin-induced calcium flux by Fluo-4-AM dye based fluorescence assay; type: cell-based
Outline: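 Stable human TRPM8 HEK-293 cells, grown in DMEM:F12 with 5% FBS and Geneticin on gelatin-coated plates, were loaded with Fluo-4 AM for 60 min at 37 °C. Compounds were added 30 min before reading in LHC-9 with 1 mM probenecid and 0.75 mM trypan red. Icilin 50 µM was the agonist. Signal was normalized to the maximal agonist response, and IC50 came from 8-point curves with n=2–3.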

[2] = system: Histoplasma capsulatum; test: Antifungal activity against Histoplasma capsulatum G217B after 10 to 14 days by microscopic method; type: functional
Outline: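 G217B yeast-phase cells were grown in brain-heart infusion for 3 days at 37 °C under 5% CO2, then used at 1×10⁴ cells/mL final in RPMI. Twofold dilutions were tested at 64 to 0.125 µg/mL final; itraconazole (16 µg/mL downward) and amphotericin B (16 to 0.008 µg/mL) were diluted similarly. Plates were incubated 10–14 days at 37 °C under 5% CO2, with vehicle controls.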

[3] = system: Candida albicans; test: Antifungal activity against Candida albicans SC5314 at 0.25 to 64 ug/ml after 48 hrs by microscopic method; type: functional, organism-based
Outline: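 SC5314 yeast grown overnight in YPD at 30 °C were counted by hemocytometer and used at 1×10⁴ cells/mL final in YPD. Twofold compound dilutions from DMSO stocks were tested at 64 to 0.125 µg/mL final, incubated 48 h at 30 °C, with DMSO-only and untreated controls.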

[4] = system: Aspergillus fumigatus; test: Antifungal activity against Aspergillus fumigatus Af293 at 0.25 to 64 ug/ml after 48 hrs by microscopic method; type: functional, organism-based
Outline: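 Af293 spores in RPMI with 0.1% Tween-80 were counted by hemocytometer and used at 1×10⁴ spores/mL final. Twofold compound dilutions in RPMI from DMSO stocks were tested at 64 to 0.125 µg/mL final in 96-well plates at 37 °C for 48 h, alongside DMSO-only and untreated controls.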

[5] = biological target: Transient receptor potential cation channel subfamily V member 1 (Homo sapiens, UniProt Q8NER1); test: Antagonist activity at human TRPV1 channel expressed in human BEAS2B cells assessed as inhibition of […] by Fluo-4-AM dye based fluorescence assay; type: cell-based
[6] = biological target: Transient receptor potential cation channel subfamily V member 4 (Homo sapiens, UniProt Q9HBA0); test: Antagonist activity at human TRPV4 channel expressed in HEK293 cells assessed as inhibition of GSK1016790A-induced calcium flux by Fluo-4-AM dye based fluorescence assay; type: cell-based
Outline: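 HEK-293 cells stably overexpressing human TRPV4 were loaded with Fluo-4 AM for 60 min at 37 °C. Compounds were preincubated 30 min in LHC-9 containing 1 mM probenecid and 0.75 mM trypan red. GSK1016790A 0.03 µM was the agonist. Fluorescence change was normalized to the maximal agonist response, and IC50 came from 8-point curves with n=2–3.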

Transient receptor potential cation channel subfamily M member 8, sequence (Q7Z2W7 whole entry): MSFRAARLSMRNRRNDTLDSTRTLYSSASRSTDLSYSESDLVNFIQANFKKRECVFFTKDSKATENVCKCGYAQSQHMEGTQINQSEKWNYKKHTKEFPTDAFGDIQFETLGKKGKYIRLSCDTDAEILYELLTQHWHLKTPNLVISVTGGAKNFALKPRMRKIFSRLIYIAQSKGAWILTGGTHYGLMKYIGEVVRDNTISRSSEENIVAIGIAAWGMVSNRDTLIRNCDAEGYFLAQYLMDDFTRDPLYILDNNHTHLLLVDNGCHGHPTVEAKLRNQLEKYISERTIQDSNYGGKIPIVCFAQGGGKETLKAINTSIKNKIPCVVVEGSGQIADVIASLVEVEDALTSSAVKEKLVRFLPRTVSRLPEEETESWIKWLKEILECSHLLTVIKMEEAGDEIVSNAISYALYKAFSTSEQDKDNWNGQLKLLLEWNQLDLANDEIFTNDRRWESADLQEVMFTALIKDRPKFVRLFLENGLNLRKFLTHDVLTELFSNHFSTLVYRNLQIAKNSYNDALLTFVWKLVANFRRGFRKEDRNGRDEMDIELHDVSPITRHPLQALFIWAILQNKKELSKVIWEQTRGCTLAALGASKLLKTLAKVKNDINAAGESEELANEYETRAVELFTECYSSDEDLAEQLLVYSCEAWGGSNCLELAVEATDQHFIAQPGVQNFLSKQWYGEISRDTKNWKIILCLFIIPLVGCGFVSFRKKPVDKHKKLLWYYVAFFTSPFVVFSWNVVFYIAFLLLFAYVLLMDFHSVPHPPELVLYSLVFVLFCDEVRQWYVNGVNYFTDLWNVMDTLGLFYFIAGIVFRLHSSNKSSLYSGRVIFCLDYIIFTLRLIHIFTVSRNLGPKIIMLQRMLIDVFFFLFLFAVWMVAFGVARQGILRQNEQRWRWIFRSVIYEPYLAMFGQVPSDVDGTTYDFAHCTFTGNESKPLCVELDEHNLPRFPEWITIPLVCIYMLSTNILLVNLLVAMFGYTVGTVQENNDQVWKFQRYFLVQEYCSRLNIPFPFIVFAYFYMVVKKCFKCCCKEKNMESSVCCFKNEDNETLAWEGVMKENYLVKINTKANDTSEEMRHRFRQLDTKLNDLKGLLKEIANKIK
Transient receptor potential cation channel subfamily V member 4, sequence (Q9HBA0 whole entry): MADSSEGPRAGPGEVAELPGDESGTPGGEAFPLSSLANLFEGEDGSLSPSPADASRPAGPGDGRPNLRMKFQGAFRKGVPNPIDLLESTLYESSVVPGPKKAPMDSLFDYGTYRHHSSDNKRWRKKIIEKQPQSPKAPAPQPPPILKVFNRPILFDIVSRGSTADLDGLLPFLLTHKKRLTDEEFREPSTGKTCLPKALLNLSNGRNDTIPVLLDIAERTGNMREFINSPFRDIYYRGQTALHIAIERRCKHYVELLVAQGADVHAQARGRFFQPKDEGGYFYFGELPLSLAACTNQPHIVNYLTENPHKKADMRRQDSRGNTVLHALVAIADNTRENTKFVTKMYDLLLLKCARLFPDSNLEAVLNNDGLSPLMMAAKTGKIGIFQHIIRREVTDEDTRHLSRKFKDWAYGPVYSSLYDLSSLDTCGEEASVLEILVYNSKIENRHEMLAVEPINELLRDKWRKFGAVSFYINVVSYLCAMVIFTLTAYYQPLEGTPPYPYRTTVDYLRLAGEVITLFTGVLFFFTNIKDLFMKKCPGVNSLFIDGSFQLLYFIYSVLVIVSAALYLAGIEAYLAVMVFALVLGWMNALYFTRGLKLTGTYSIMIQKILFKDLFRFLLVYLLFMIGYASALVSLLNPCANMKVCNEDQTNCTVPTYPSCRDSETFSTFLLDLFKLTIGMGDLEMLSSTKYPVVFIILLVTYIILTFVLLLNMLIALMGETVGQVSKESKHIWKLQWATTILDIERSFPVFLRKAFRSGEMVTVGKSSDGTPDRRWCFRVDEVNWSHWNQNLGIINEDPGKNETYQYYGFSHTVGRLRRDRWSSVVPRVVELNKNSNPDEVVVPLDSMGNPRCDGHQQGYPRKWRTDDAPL
Transient receptor potential cation channel subfamily V member 1, sequence (Q8NER1 whole entry): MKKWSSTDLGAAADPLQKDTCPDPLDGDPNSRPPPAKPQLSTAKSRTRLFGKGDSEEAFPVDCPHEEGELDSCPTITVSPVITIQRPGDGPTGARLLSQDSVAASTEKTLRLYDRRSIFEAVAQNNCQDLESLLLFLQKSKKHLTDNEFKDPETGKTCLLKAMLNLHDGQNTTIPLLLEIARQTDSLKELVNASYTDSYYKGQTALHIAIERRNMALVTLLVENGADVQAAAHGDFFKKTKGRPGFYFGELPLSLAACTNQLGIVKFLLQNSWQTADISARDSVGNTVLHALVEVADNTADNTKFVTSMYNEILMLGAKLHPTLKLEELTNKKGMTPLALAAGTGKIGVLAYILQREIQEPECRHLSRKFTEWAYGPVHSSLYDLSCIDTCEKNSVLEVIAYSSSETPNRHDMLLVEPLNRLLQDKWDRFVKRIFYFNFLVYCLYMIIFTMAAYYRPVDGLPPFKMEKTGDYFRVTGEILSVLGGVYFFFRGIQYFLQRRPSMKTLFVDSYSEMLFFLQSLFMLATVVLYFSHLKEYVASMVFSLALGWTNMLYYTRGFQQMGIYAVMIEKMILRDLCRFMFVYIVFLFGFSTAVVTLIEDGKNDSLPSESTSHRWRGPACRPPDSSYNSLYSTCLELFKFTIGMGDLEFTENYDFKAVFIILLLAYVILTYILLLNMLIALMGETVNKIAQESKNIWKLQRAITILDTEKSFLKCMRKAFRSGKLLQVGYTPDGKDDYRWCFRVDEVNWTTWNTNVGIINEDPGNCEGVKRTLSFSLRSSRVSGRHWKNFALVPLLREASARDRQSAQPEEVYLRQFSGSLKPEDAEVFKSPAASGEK

C/C=C(\C)[C@H]1C(C)=C[C@H]2C[C@@H](C)C[C@@H](C(=O)O)[C@@H]2[C@@]1(C)C(=O)CCO
IC50 [1]: 18.5 µM | MIC [2]: > 64 µg/mL | Activity [3]: inactive | Activity [4]: inactive

C/C=C(\C)[C@H]1C(C)=C[C@H]2C[C@@H](C)C[C@H]3C(O)=C(C=O)C(=O)[C@]1(C)[C@H]23
MIC [2]: 2 µg/mL (≈ 6.09 µM) | Activity [3]: inactive | Activity [4]: inactive

CCC(C)n1ncn(-c2ccc(N3CCN(c4ccc(OCC5COC(Cn6cncn6)(c6ccc(Cl)cc6Cl)O5)cc4)CC3)cc2)c1=O (stereo not drawn) [ITRACONAZOLE]
MIC [2]: 0.001 µg/mL (≈ 0.00142 µM)

C/C=C(\C)[C@H]1C(C)=C[C@H]2C[C@@H](C)C[C@H]3C(=O)/C(=C\NCCO)C(=O)[C@]1(C)[C@H]23
IC50 [1]: 61.6 µM | MIC [2]: 16 µg/mL (≈ 43.1 µM) | Activity [3]: inactive | Activity [4]: inactive

C/C=C(\C)[C@H]1C(C)=C[C@H]2C[C@@H](C)C[C@@H](C(=O)O)[C@@H]2[C@@]1(C)C(=O)c1cccnc1
IC50 [5]: 81.6 µM | IC50 [6]: 45.9 µM | MIC [2]: > 64 µg/mL | Activity [3]: inactive | Activity [4]: inactive

C[C@@H]1[C@H](O)[C@@H](C)/C=C/C=C/C=C/C=C/C=C/C=C/C=C/[C@H](O[C@@H]2O[C@H](C)[C@@H](O)[C@H](N)[C@@H]2O)C[C@@H]2O[C@](O)(C[C@@H](O)C[C@@H](O)[C@H](O)CC[C@@H](O)C[C@@H](O)CC(=O)O[C@H]1C)C[C@H](O)[C@H]2C(=O)O [AMPHOTERICIN B]
MIC [2]: 0.5 µg/mL (≈ 0.541 µM)
